The results in this text go back to PubChem BioAssay.

Test [1] in a line: inhibitors of TNFa-induced NFkB p65 translocation, primary screen, imaging, HUVEC, MLSMR starter and 10KST1 sets (AID 438;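 active = inhibition above 20% together with a positive visual image hit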;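 also: compound added about 3h40 before a 20 min TNFalpha stimulation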;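 as to inhibition: signal is the nuclear over cytoplasmic p65 intensity ratio per well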). The settings on record: HUVEC TNFa-induced p65 nuclear translocation; cell count: measured here: nuclei count (cytotoxicity indicator), at 2.08 µM; inhibition: at 2 µM, stronger effect = higher value, 0% TNFa-plus-vehicle, 100% no-TNFa wells.
Test [2] can be described thus: inhibitors of mutant huntingtin aggregation, primary screen, imaging, exon1htt(103Q)mCFP cells, high-content imaging (AID 483;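 active = visual image review flags a hit and inhibition of aggregation exceeds 20%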;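 also: compound exposure lasted 3 days before fixation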;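 as to nuclei count: percent of the per-plate median nuclei count of sample wells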). The note with it: exon1htt(103Q)mCFP cell line, aggregate imaging, at 2 µM; inhibition of aggregation: stronger effect = higher value; nuclei count: measured here: cell count, toxicity.
Test [3] is described as follows: inhibitors of E-selectin induction by TNFa, primary screen, imaging, HUVEC, immunofluorescence, MLSMR starter and 10KST1 sets (AID 487).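 As to inhibition: signal is fraction of cell area covered by stained E-selectin grains.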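 As to nuclei count: 100% = median nuclei count of all wells on the same plate.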 The settings on record: HUVEC TNFalpha-induced E-selectin immunofluorescence imaging, at 2 µM; inhibition: stronger effect = higher value; nuclei count: measured here: cell number, toxicity.
Test [4] addresses Voltage-gated potassium channel subunit beta-2 (Rattus norvegicus) (UniProt P62483). Nature of the test: KvBeta enzyme negative modulators, primary screen, biochemical, NADPH fluorescence (AID 622;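 active = fluorescence slope higher than the sample average by over 3 SD, cut at about -0.22 in these data, passing the limit was not always enough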;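 also: slope of raw intensity against log time taken from 70 to 1610 s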). The settings on record: recombinant KvBeta, 4-cyanobenzaldehyde reduction, at 10 µM, stronger effect = higher value.
Test [5] has the same target. Nature of the test: KvBeta positive modulators, primary screen, biochemical, NADPH fluorescence (AID 623;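 active = NADPH fluorescence slope more negative than the mean of all samples by about 3 SD, 99.7% confidence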;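 also: fluorescence intensity change per second fitted from 20 to 320 s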). The note with it: Recombinant KvBeta, NADPH fluorescence decrease slope, 10 min; at 10 µM; stronger effect = lower value.
For test [6], the target named is Muscarinic acetylcholine receptor M4 (Homo sapiens) (UniProt P08173). Nature of the test: compounds altering M4/GIRK thallium flux, either direction, primary screen, M4 allosteric agonist project, cell-based, HEK293 M4/GIRK, BTC-AM (AID 625;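 active = fluorescence slope after compound addition differing from the mean of all tested samples at 99.7% confidence, mostly higher but some lower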;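 also: thallium influx through GIRK channels coupled to M4 in HEK293 cells with BTC-AM dye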). The settings on record: at 10 µM, actives lie on both sides. In a few lines: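 Assay system: HEK293 cells with M4 receptor and GIRK channels / Controls: carbachol and DMSO controls / Schedule: 1 h dye loading, 2 min kinetic read / Technique: kinetic fluorescence with BTC-AM dye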

A short description of test [7]: inhibitors of Sendai virus-induced IRF3 signaling, primary screen, TLR/RLR signaling modifier project, cell-based, Sendai virus stimulus, luciferase, 10K MLSCN set (AID 602276;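 active = inhibition at or above 50% at 10 µM; inactive = inhibition below 50%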;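 also: firefly luciferase from ISG56 promoter only with Renilla not read in this screen; 0% = Sendai virus plus DMSO and 100% = medium plus DMSO without virus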). The note with it: HEK293 RL24 IRF3 luciferase reporter, at 10 µM, stronger effect = higher value. Background: A reporter such as luciferase makes a cellular process visible.
Test [8] can be described thus: inhibitors of poly I:C-induced TLR3 signaling, primary screen, cell-based, poly I:C stimulus, luciferase, 10K MLSCN set (AID 602277;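 active = inhibition of the reporter signal at or above 50%; inactive = inhibition below 50%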). The note with it: HEK293-TLR3 RL24 IRF3 luciferase reporter, at 10 µM, stronger effect = higher value.

Active and inactive are the calls of the source.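 The calls were made as follows, unless noted: active = visually confirmed hit in the image check and inhibition above 20%; inconclusive = visually confirmed hit but inhibition not above 20%; inactive = no visual hit in the image check.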

Sequence of Voltage-gated potassium channel subunit beta-2 (Rattus norvegicus) (P62483 whole entry, looked up): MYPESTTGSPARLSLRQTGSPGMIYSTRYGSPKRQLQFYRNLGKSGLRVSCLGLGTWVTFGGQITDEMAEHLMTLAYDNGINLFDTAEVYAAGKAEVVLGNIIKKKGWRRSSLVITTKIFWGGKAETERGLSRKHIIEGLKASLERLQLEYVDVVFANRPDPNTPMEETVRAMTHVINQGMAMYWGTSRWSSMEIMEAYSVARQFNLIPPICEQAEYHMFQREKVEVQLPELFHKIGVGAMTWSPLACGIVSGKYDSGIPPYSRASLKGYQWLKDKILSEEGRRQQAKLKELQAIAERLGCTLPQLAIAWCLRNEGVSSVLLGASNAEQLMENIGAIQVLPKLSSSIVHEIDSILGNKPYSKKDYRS
Sequence of Muscarinic acetylcholine receptor M4 (Homo sapiens) (P08173 whole entry, looked up): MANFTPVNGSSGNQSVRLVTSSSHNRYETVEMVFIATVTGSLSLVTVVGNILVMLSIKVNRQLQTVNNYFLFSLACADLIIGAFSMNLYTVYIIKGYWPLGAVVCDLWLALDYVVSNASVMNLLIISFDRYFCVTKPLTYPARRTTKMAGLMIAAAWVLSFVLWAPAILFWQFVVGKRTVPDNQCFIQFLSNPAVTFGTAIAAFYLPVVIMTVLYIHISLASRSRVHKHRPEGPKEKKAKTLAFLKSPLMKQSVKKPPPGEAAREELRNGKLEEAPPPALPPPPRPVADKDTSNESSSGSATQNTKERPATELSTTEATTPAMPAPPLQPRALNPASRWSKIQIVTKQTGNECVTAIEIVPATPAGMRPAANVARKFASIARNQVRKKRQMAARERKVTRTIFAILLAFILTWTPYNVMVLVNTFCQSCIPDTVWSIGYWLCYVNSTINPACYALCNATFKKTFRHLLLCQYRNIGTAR

What is called inhibition is the drop in the measured response relative to a control, in per cent. Take `COc1ccccc1NC(=O)N1c2ccc(F)cc2CCC1C` (centres undefined): in test [1], the cell count came to 407. Moreover, the inhibition in test [1] is -2.5% (inactive); in test [3], -58.6% (inactive); in test [7], 16.7% (inactive); in test [8] it was 24.1% (inactive). Besides, the inhibition of aggregation in test [2] is 2.1% (inactive). Besides, the nuclei count in test [2] amounted to 108%; in test [3] it was 111%. Besides, the fluorescence slope in test [4] was -0.567 (inactive); in test [6] it was 0.00635 (inactive). Further, the NADPH fluorescence slope in test [5] was -5e-06 (inactive).

For the molecule `Cc1cccc(OCC(=O)N2CCC(c3ccccc3)C2)c1` (centres undefined), the cell count in test [1] is 380. Also, the inhibition was 4.3% (inactive) in test [1], -6.3% (inactive) in test [3], -65.5% (inactive) in test [7] and -177% (inactive) in test [8]. The inhibition of aggregation in test [2] was -13.6% (inactive). For the same molecule, the nuclei count is 101% in test [2] and 115% in test [3]. For the same molecule, the values for the fluorescence slope in test [4] and in test [6] were -0.426 (inactive) and 0.0091 (inactive), respectively. In test [5], the NADPH fluorescence slope is 1.1e-05 (inactive).

For `COc1ccccc1-c1noc(-c2ccco2)n1`, in test [1], the cell count is 691. The inhibition was 7.2% (inactive) in test [1], 6% (inactive) in test [3], -44.2% (inactive) in test [7] and -96.7% (inactive) in test [8]. Further, in test [2], the inhibition of aggregation was 16.8% (inactive). Further, the nuclei count in test [2] was determined as 82.3%; in test [3], 101%. For the same molecule, the fluorescence slope in test [4] is -0.554 (inactive); in test [6] it was 0.00616 (inactive). Moreover, the NADPH fluorescence slope in test [5] was -4.8e-05 (inactive).

Take `COC(=O)c1ccc2c(=O)n(Cc3ccco3)c(SCC(=O)Nc3ccc(C)c(Cl)c3)nc2c1`: the cell count in test [1] was 445. Further, the inhibition in test [1] is 5% (inactive); in test [3], 4.9% (inactive); in test [7] it was 13.7% (inactive); in test [8], 28.2% (inactive). The inhibition of aggregation in test [2] was 10.1% (inactive). Moreover, the nuclei count in test [2] was 115%; in test [3], 91%. For the same molecule, the fluorescence slope is -0.436 (inactive) in test [4] and 0.00926 (inactive) in test [6]. The NADPH fluorescence slope in test [5] was -2.2e-05 (inactive).

With `C=CCSc1ncccc1C(=O)O`, the cell count in test [1] worked out at 709. In addition, the inhibition in test [1] is 6.9% (inactive); in test [3], -36.4% (inactive); in test [7] it was -12.7% (inactive); in test [8], -3.04% (inactive). Also, the inhibition of aggregation in test [2] is -8.1% (inactive). Moreover, the nuclei count in test [2] amounted to 108%; in test [3], 111%. Moreover, the fluorescence slope was -0.556 (inactive) in test [4] and 0.00662 (inactive) in test [6]. The NADPH fluorescence slope in test [5] was -6.2e-05 (inactive).

As for `CCSc1nc(C)nc2c1oc1ccccc12`, the cell count in test [1] is 407. Besides, the inhibition is 1.9% (inactive) in test [1], -45.2% (inactive) in test [3], -4.86% (inactive) in test [7] and -3.79% (inactive) in test [8]. The inhibition of aggregation in test [2] is 2.4% (inactive). In addition, the figures for the nuclei count in test [2] and in test [3] were 96.3% and 106%, respectively. In addition, the figures for the fluorescence slope in test [4] and in test [6] were -0.423 (inactive) and 0.00861 (inactive), respectively. In addition, the NADPH fluorescence slope in test [5] is -7.5e-05 (inactive).

As for `COCCn1c(-c2ccc(OC)c(OC)c2)nc2ccccc21`, the cell count in test [1] is 247. Besides, the inhibition is -1.1% (inactive) in test [1], 16.7% (inactive) in test [3], -2.29% (inactive) in test [7] and 11% (inactive) in test [8]. Also, in test [2], the inhibition of aggregation was 28.5% (inactive). The values for the nuclei count in test [2] and in test [3] were 85.8% and 77.6%, respectively. The fluorescence slope in test [4] is -0.536 (inactive); in test [6], 0.00485 (inactive). Further, the NADPH fluorescence slope in test [5] is -3.2e-05 (inactive).

Turning to `CCN(CC)C(=O)Oc1ccccc1NC(C)=O`, the cell count in test [1] worked out at 366. Also, the inhibition in test [1] is -3.9% (inactive); in test [3], -63.5% (inactive); in test [7], 20.6% (inactive); in test [8] it was 13.2% (inactive). Further, in test [2], the inhibition of aggregation is 17.2% (inactive). Further, the results for the nuclei count in test [2] and in test [3] were 85.8% and 121%, respectively. In addition, the values for the fluorescence slope in test [4] and in test [6] were -0.221 (inactive) and 0.00764 (inactive), respectively. The NADPH fluorescence slope in test [5] was 2.5e-07 (inactive).

For `CN(CC(=O)Nc1ccncc1)S(=O)(=O)c1ccccc1`, the cell count in test [1] was found to be 351. The inhibition in test [1] was 4.9% (inactive); in test [3], -141% (inactive); in test [7], 14.3% (inactive); in test [8], 2.23% (inactive). Further, the inhibition of aggregation in test [2] is 11.1% (inactive). Besides, the nuclei count is 108% in test [2] and 148% in test [3]. Further, the fluorescence slope is -0.432 (inactive) in test [4] and 0.00615 (inactive) in test [6]. The NADPH fluorescence slope in test [5] is -7.6e-05 (inactive).

Take `Cc1cccc(CS(=O)(=O)Cc2ccc(C(=O)NCC3CCCO3)o2)c1` (centres undefined): the cell count in test [1] was 450. Also, the inhibition was 4.5% (inactive) in test [1], -36.2% (inactive) in test [3], -2% (inactive) in test [7] and 8.02% (inactive) in test [8]. Moreover, the inhibition of aggregation in test [2] was 13.6% (inactive). In addition, the results for the nuclei count in test [2] and in test [3] were 99.3% and 112%, respectively. Further, the fluorescence slope is -0.582 (inactive) in test [4] and 0.00601 (inactive) in test [6]. Also, the NADPH fluorescence slope in test [5] was 9.9e-06 (inactive).

Regarding `Cc1cc(NCCCn2ccnc2)n2c(nc3ccccc32)c1C#N`, the cell count in test [1] turned out to be 276. For the same molecule, the inhibition in test [1] is -23.5% (inactive); in test [3] it was 16.6% (inactive); in test [7], -6.75% (inactive); in test [8], -0.197% (inactive). Further, the inhibition of aggregation in test [2] is 17.7% (inactive). Moreover, the figures for the nuclei count in test [2] and in test [3] were 70.2% and 80.2%, respectively. Also, the results for the fluorescence slope in test [4] and in test [6] were -0.501 (inactive) and 0.00606 (inactive), respectively. The NADPH fluorescence slope in test [5] was 2e-06 (inactive).

Turning to `COC(=O)c1[nH]c2cccc(C)c2c1NC(=O)CN1CCCc2ccccc21`, the cell count in test [1] turned out to be 279. Moreover, the inhibition in test [1] was 6.2% (inactive); in test [3] it was -47.3% (inactive); in test [7], 2.04% (inactive); in test [8], 20% (inactive). Besides, in test [2], the inhibition of aggregation is 22.8% (inactive). Besides, the nuclei count was 94% in test [2] and 100% in test [3]. In addition, the fluorescence slope in test [4] is -0.45 (inactive); in test [6], 0.00793 (inactive). In addition, the NADPH fluorescence slope in test [5] was 6.4e-05 (inactive).

On to `CCc1nc(SCC(=O)Nc2nccs2)c2oc3ccccc3c2n1`, for which the cell count in test [1] came out at 347. For the same molecule, the inhibition in test [1] was 4% (inactive); in test [3], -14.6% (inactive); in test [7] it was 1.9% (inactive); in test [8], -8.08% (inactive). Besides, in test [2], the inhibition of aggregation is 12.5% (inactive). Further, the nuclei count in test [2] is 104%; in test [3] it was 116%. The fluorescence slope in test [4] is -0.283 (inactive); in test [6], 0.00667 (inactive). In test [5], the NADPH fluorescence slope is -2.5e-06 (inactive).

Turning to `Cc1cc(C)c2c(n1)sc1c(N3CCOCC3)ncnc12`, in test [1], the cell count was 301. Further, the inhibition in test [1] was -4.9% (inactive); in test [3], -61.4% (inactive); in test [7] it was 5.74% (inactive); in test [8], -3.16% (inactive). Besides, the inhibition of aggregation in test [2] is -151% (inactive). In addition, the nuclei count amounted to 0.6% in test [2] and 121% in test [3]. Also, the fluorescence slope in test [4] is -0.305 (inactive); in test [6] it was 0.00639 (inactive). Further, the NADPH fluorescence slope in test [5] was -6.3e-05 (inactive).
